The source of these data is ChEMBL document CHEMBL2021826, “Ester and carbamate ester derivatives of Biochanin A: synthesis and in vitro evaluation of estrogenic and antiproliferative activities” (Bioorg Med Chem, 2012).

The test system of assay [1] is Ishikawa. Description: Estrogenic activity at estrogen receptor in human Ishikawa cells assessed as induction of alkaline phosphatase expression at 10 uM after 72 hrs by microplate reader relative to untreated vehicle control. Format: cell-based. Put shortly:
(§1)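 Ishikawa cells plated at 12,000/well in phenol red-free MEM, 1 µg/mL insulin, 5% DCC-FBS. Compounds up to 10 µM, or DMSO (0.1% final), added 24 h after plating. Alkaline phosphatase activity read 72 h later on a plate reader, as % of vehicle-treated cells. […] Three independent experiments in triplicate.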

For assay [2], the species on record is Homo sapiens. As to the kind of experiment: Estrogenic activity at estrogen receptor in human MCF7:D5L cells co-expressing ERE assessed as induction of luciferase gene expression at => 0.1 nM after 16 hrs by microplate reader in presence of 100 nM ER destabilizer fulvestrant. Format: cell-based. The method, boiled down:
(§2)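 Separate wells received 100 nM PPT, or 100 nM MPP with or without 100 nM DPN, added 72 h after plating. Luciferase measured 16 h later relative to vehicle. Mean ± SEM, three experiments in triplicate; t-test vs vehicle.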

In assay [3] the test system is Ishikawa. Description: Estrogenic activity at estrogen receptor in human Ishikawa cells assessed as induction of alkaline phosphatase expression at 1 uM after 72 hrs by microplate reader relative to untreated vehicle control. Format: cell-based. The method, boiled down:
as §1

Assay [4] deals with MCF7. As to the kind of experiment: Antiproliferative activity against estrogen-deficient human MCF7 cells after 72 hrs by MTT assay. Format: functional, cell-based. To be noted: MCF7, 72 h. The method, boiled down:
(§3)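 MCF-7 cells plated at 8000/well in phenol red-free MEM with 1 µg/mL insulin and 5% DCC-FBS (estrogen-free). Compounds up to 10 µM (0.01–10 µM), or DMSO vehicle at 0.1% final, added 24 h after plating. MTT conversion read 72 h later at 550 and 690 nm (reference), as % of vehicle. […] Three independent experiments in triplicate.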

Assay [5] has as its system MCF7. As to the kind of experiment: Antiproliferative activity against estrogen-deficient human MCF7 cells at 10 uM after 72 hrs by MTT assay relative to untreated vehicle control. Format: functional. Put shortly:
as §3
(Tetrazolium assays rely on reduction of a dye to a coloured formazan, in cell work by metabolically active cells.)

Assay [6] concerns Ishikawa. As to the kind of experiment: Estrogenic activity at estrogen receptor in human Ishikawa cells assessed as induction of alkaline phosphatase expression at => 0.1 nM after 72 hrs by microplate reader relative to untreated vehicle control in presence of 100 nM ER destabilizer fulvestrant. Format: cell-based. The method, boiled down: (§4)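 Separate wells received 100 nM PPT, or 100 nM MPP with or without 100 nM DPN. AlkP activity read 72 h after dosing, relative to vehicle. Mean ± SEM of three experiments in triplicate; t-test vs vehicle.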

Assay [7] is filed under the species Homo sapiens. As to the kind of experiment: Estrogenic activity at estrogen receptor in human MCF7:D5L cells co-expressing ERE assessed as induction of luciferase gene expression at 1 micoM after 16 hrs by microplate reader relative to untreated vehicle control. Format: cell-based. Put shortly:
(§5)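 MCF-7:D5L cells (MCF-7 stably carrying ERE-driven luciferase reporter) plated at 12,000/well in phenol red-free MEM with 1 µg/mL insulin and 5% DCC-FBS. Compounds up to 10 µM, or DMSO (0.1% final), added 72 h after plating. Luciferase read 16 h later, as % of vehicle. Three independent experiments in triplicate.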

Assay [8] has as its system MCF7. Description: Antiproliferative activity against estrogen-deficient human MCF7 cells at 1 uM after 72 hrs by MTT assay relative to untreated vehicle control. It is filed as functional. The method, boiled down: as §3
The species entered for assay [9] is Homo sapiens. Description: Estrogenic activity at estrogen receptor in human MCF7:D5L cells co-expressing ERE assessed as induction of luciferase gene expression at 10 micoM after 16 hrs by microplate reader relative to untreated vehicle control. Format: cell-based. Put shortly: as §5
Assay [10] is described as follows: Estrogenic activity at estrogen receptor in human Ishikawa cells assessed as induction of alkaline phosphatase expression after 72 hrs by microplate reader. It is filed as cell-based. Put shortly:
as §1

Assay [11] is described as follows: Estrogenic activity at estrogen receptor in human MCF7:D5L cells co-expressing ERE assessed as induction of luciferase gene expression after 16 hrs by microplate reader. Format: cell-based. The method, boiled down:
as §5

In assay [12] the test system is Ishikawa. As to the kind of experiment: Estrogenic activity at estrogen receptor in human Ishikawa cells assessed as induction of alkaline phosphatase expression at 100 nM after 72 hrs by microplate reader. It is filed as cell-based. Put shortly: as §4
Assay [13] is filed under the species Homo sapiens. Description: Estrogenic activity at estrogen receptor in human MCF7:D5L cells co-expressing ERE assessed as induction of luciferase gene expression at 100 nM after 16 hrs by microplate reader relative to untreated vehicle control. It is filed as cell-based. The method, boiled down: as §2
The species entered for assay [14] is Homo sapiens. Description: Estrogenic activity at estrogen receptor in human MCF7:D5L cells co-expressing ERE assessed as induction of luciferase gene expression at 100 nM after 16 hrs by microplate reader in presence of 100 nM ERalpha antagonist MPP. It is filed as functional, cell-based. Put shortly: as §2
The nature of assay [15]: Estrogenic activity at estrogen receptor in human Ishikawa cells assessed as induction of alkaline phosphatase expression at 100 nM after 72 hrs by microplate reader relative to estradiol in presence of 100 nM ERalpha antagonist MPP. It is filed as functional. The method, boiled down:
as §4

The test system of assay [16] is Ishikawa. Description: Inhibition of estradiol-stimulated cell proliferation of human Ishikawa cells at 10 uM after 72 hrs by MTT assay. Format: functional, cell-based.
Assay [17] concerns MDA-MB-231. As to the kind of experiment: Antiproliferative activity against ERalpha-deficient human MDA-MB-231 cells assessed as inhibition of cell proliferation at 10 uM after 72 hrs by MTT assay. Format: functional. To be noted: MDA-MB-231, 72 h. Put shortly: (§6)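 MDA-MB-231 breast adenocarcinoma cells in phenol red-free MEM with 1 µg/mL insulin and 5% dextran-coated charcoal-treated FBS. Compound added 24 h after plating, DMSO vehicle at 0.1% final. Viable cells read 72 h later as MTT-formazan absorbance, 550 minus 690 nm reference, expressed as % of vehicle-treated cells.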

Assay [18] relates to MCF7. As to the kind of experiment: Growth stimulation of estrogen-deficient human MCF7 cells at 0.01 to 10 uM after 72 hrs by MTT assay. It is filed as functional, cell-based. The method, boiled down: as §3
The subject of assay [19] is MCF7. Description: Growth stimulation of human MCF7:D5L cells co-expressing ERE assessed as increase in viable cell number by MTT assay. Format: functional, cell-based.
The subject of assay [20] is MDA-MB-231. Description: Antiproliferative activity against ERalpha-deficient human MDA-MB-231 cells assessed as inhibition of cell proliferation at 1 uM after 72 hrs by MTT assay. It is filed as functional, cell-based. The method, boiled down: as §6
Assay [21] has as its system Ishikawa. Description: Inhibition of estradiol-stimulated cell proliferation of human Ishikawa cells at 1 uM after 72 hrs by MTT assay. Format: functional, cell-based.
Assay [22] has as its system MCF7. Description: Stimulation of proliferation of estrogen-deficient human MCF7 cells after 72 hrs by MTT assay. To be noted: MCF7, 72 h.
The test system of assay [23] is Ishikawa. Description: Growth stimulation of human Ishikawa cells at 10 uM after 72 hrs by MTT assay. Format: functional, cell-based.

As a reminder, the EC50 is the concentration at which the effect is half-maximal. A word on the inhibition: it is the drop in the measured response relative to a control, in per cent.

Molecules are shown by their SMILES. Active and inactive are the calls of the source. The rule behind the calls is not given here.

With `C[C@]12CC[C@@H]3c4ccc(O)cc4CC[C@H]3[C@@H]1CC[C@@H]2O` [ESTRADIOL], the Efficacy with Ishikawa [1] was 440%; in the assay with Ishikawa [3], 440%; in the assay on MCF7 [5], 185%; in the assay filed under Homo sapiens [7], 402%; with MCF7 [8] it was 185%; in the assay filed under Homo sapiens [9], 402%. Also, the result in the assay listed under Homo sapiens [2] and in the assay with Ishikawa [6] was inactive. The EC50 in the assay with MCF7 [4] was 0.0064 nM; in [10], 0.0246 nM; in assay [11], 0.0196 nM.

Regarding `CCCc1c(-c2ccc(O)cc2)nn(-c2ccc(O)cc2)c1-c1ccc(O)cc1` [PROPYLPYRAZOLETRIOL], the result in the assay on Ishikawa [12] and in the assay filed under Homo sapiens [13] was Active. Moreover, the result in the assay listed under Homo sapiens [14] was inactive. Also, in assay [15], the Activity is reported as 70%.

Regarding `CCCCCCCCCCCNC(=O)Oc1cc(O)c2c(=O)c(-c3ccc(OC)cc3)coc2c1`, the Efficacy came to 375% with Ishikawa [1]; 203% with Ishikawa [3]; 108% with MCF7 [5]; 524% in the assay listed under Homo sapiens [7]; 117% with MCF7 [8]; 803% in the assay listed under Homo sapiens [9]. The inhibition entry in the assay on Ishikawa [16] and in the assay with Ishikawa [21] was “Active” throughout. For the same compound, the inhibition at 10 µM in the assay on MDA-MB-231 [17] turned out to be 21%. In addition, the outcome in the assay with MCF7 [18] and in the assay on MCF7 [19] was inactive. The EC50 in assay [10] turned out to be 1700 nM; in assay [11], 320 nM. In the assay on MDA-MB-231 [20], the inhibition entry is “inactive”.

In the case of `COc1ccc(-c2coc3cc(OC(=O)CCl)cc(O)c3c2=O)cc1`, the Efficacy in the assay with Ishikawa [1] is 354%; with Ishikawa [3] it was 314%; in the assay on MCF7 [5], 155%; in the assay filed under Homo sapiens [7], 823%; in the assay with MCF7 [8], 152%; in the assay filed under Homo sapiens [9] it was 1310%. Also, the EC50 worked out at 550 nM in the assay with MCF7 [22], 470 nM in [10] and 140 nM in assay [11]. The result in the assay on MCF7 [18] was Active. Moreover, in the assay with MCF7 [19], the outcome was inactive.

For the compound `COc1ccc(-c2coc3cc(OC(=O)CBr)cc(O)c3c2=O)cc1`, the Efficacy was found to be 387% in the assay with Ishikawa [1]; 332% in the assay on Ishikawa [3]; 154% in the assay on MCF7 [5]; 584% in the assay listed under Homo sapiens [7]; 156% in the assay on MCF7 [8]; 1320% in the assay filed under Homo sapiens [9]. Besides, the EC50 with MCF7 [22] turned out to be 280 nM; in [10], 520 nM; in assay [11], 180 nM. Besides, the result with MCF7 [18] was Active. Besides, the result in the assay with MCF7 [19] was inactive.

As to `COc1ccc(-c2coc3cc(OC(=O)NCCCl)cc(O)c3c2=O)cc1`, the Efficacy came to 445% in the assay on Ishikawa [1]; 295% in the assay with Ishikawa [3]; 166% in the assay on MCF7 [5]; 635% in the assay listed under Homo sapiens [7]; 139% in the assay on MCF7 [8]; 1140% in the assay listed under Homo sapiens [9]. Moreover, the results for the EC50 (with MCF7 [22]; in assay [10]; in assay [11]) were 680 nM, 660 nM and 140 nM, respectively. For the same compound, the result in the assay with MCF7 [18] was Active. Also, the outcome in the assay on MCF7 [19] was inactive.

For the compound `COc1ccc(-c2coc3cc(O)cc(O)c3c2=O)cc1` [BIOCHANIN], the Efficacy with Ishikawa [1] is 309%; in the assay with Ishikawa [3], 310%; in the assay with MCF7 [5], 167%; in the assay filed under Homo sapiens [7] it was 490%; with MCF7 [8] it was 161%; in the assay filed under Homo sapiens [9] it was 733%. Further, the EC50 in the assay with MCF7 [22] is 210 nM; in assay [10] it was 420 nM; in assay [11], 300 nM. The result with Ishikawa [23] and with MCF7 [18] was Active.

With `COc1ccc(-c2coc3cc(OC(=O)NCCBr)cc(O)c3c2=O)cc1`, the Efficacy with Ishikawa [1] is 440%; with Ishikawa [3], 302%; in the assay on MCF7 [5], 145%; in the assay filed under Homo sapiens [7], 531%; in the assay with MCF7 [8], 151%; in the assay filed under Homo sapiens [9], 1050%. In addition, the EC50 was found to be 420 nM in the assay with MCF7 [22], 620 nM in assay [10] and 220 nM in assay [11]. Besides, the outcome with MCF7 [18] was Active. Further, the outcome in the assay with MCF7 [19] was inactive.
